# Published values from different studies.
# Protocols differ between the studies behind these lines.
# Target: Cyclin-dependent kinase 14 (CDK14, Homo sapiens, UniProt O94921)
SMILES,test,setting,remaining binding [%]
Cc1cnc(Nc2ccc(C(=O)N3CCC(N4CCCC4)CC3)cc2)nc1-c1cc2ccccc2s1,"binding, competition with immobilised ligand",1 µM,100
CN(c1nccc(-c2cnn3ncccc23)n1)C1CC1,binding,1 µM,100
COc1cnc(Nc2cccc(S(N)(=O)=O)c2)nc1N1CCN(c2ccccc2)CC1,"binding, competition with immobilised ligand",1 µM,94
CC(=O)N1CCC(c2ccc(C(=O)NC3=NCCN3)cc2C(F)(F)F)CC1,"cell-free assay, competition with immobilised ligand",1 µM,100
CN(C)c1nccc(-c2cnc3ncccn23)n1,binding,1 µM,100
CN(C(=O)c1ccccc1)c1cc(N(C)c2ccc3c(c2)CCc2ccc(C(=O)NCCN4CCOCC4)cc2C3=O)ccc1F,"cell-free assay, competition with immobilised ligand",1 µM,100
O=C(Nc1c[nH]nc1C(=O)NC1CCNCC1)c1cc(F)cc(F)c1,"binding, competition with immobilised ligand",1 µM,99
COc1ccnn2ncc(-c3ccnc(N(C)C)n3)c12,binding,1 µM,100
O=C(NCCCN1CCOCC1)c1ccc(Nc2ncc(Cl)c(-c3ccc(Cl)s3)n2)cc1,"binding, competition with immobilised ligand",1 µM,37
N[C@@H]1CCN(c2nccc(-c3cnn4ncccc34)n2)C1,binding,1 µM,100
O=C(N1CCS(=O)(=O)CC1)N1C[C@H](c2ccc(OC(F)(F)F)cc2)C[C@H](c2nc(C3CC3)no2)C1,"cell-free assay, competition with immobilised ligand",1 µM,100
CN(C)c1nccc(-c2cnn3ncccc23)n1,binding,1 µM,89
Cc1cc(C)c(-n2ccn3nc(-c4cccnc4)cc23)cc1NC(=O)c1cc(C#N)cc(S(F)(F)(F)(F)F)c1,"cell-free assay, competition with immobilised ligand",0.1 µM,100
O=C(c1ccc(Nc2ncc(Cl)c(-c3cc4ccccc4s3)n2)cc1)N1CCC(N2CCCC2)CC1,"binding, competition with immobilised ligand",1 µM,78
O=C(N[C@H]1CCCCC/C=C\C2C[C@@]2(C(=O)O)NC(=O)[C@@H]2C[C@@H](Oc3ccncc3)CN2C1=O)OC1CCCC1 (stereo partly drawn),"binding, competition with immobilised ligand",1 µM,91
CNC(=O)[C@@H]1CC[C@@H](n2c(-c3ccc4cnccc4c3)nc3ccc(C(=O)NCc4cccc(C(N)=O)c4)cc32)C1,"binding, competition with immobilised ligand",1 µM,100
CS(=O)(=O)c1cc(C2(NC(=O)c3cncc4c3cnn4-c3ccc(F)cc3)CC2)ccn1,"cell-free assay, competition with immobilised ligand",1 µM,100
c1cnn2ncc(-c3ccnc(N4CCC45COC5)n3)c2c1,binding,1 µM,88
